Experiments:
[1] = target: Human immunodeficiency virus type 1 protease (Human immunodeficiency virus 1) (UniProt Q72874); assay: Inhibition of recombinant HIV-1 protease (NY-5) using 5 uM
[2] = Bioavailability in rat after i.d. administration; type: ADME, organism-based; settings: in vivo
Summary of the method: (§1)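 Three male Sprague–Dawley rats (300–400 g) per compound were anesthetized and dosed at 10 mg/kg in 50% PEG. Dosing was iv via the femoral vein or id by tube into the duodenum. Plasma was extracted with internal standard and analyzed by C18 HPLC with UV at 210 nm. Analysis was noncompartmental; F was calculated from id vs iv AUC. Values are mean ± SEM.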

[3] = Time of maximum plasma concentration (Tmax) was determined in rats after intraduodenal administration of the drug.; type: ADME, organism-based; settings: rat; summary of the method: as §1
CEM-SS = assay: Antiviral activity was determined based on inhibition of HIV-1 IIIB induced cytopathic effects in CEM-SS cells in vitro using tetrazolium reagent.; type: functional, cell-based; settings: Homo sapiens
Summary of the method: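 CEM-SS cells (2.5 × 10^4 cells/mL) were cultured with HIV-1 IIIB and compound in RPMI-1640 with 10% FCS and gentamicin for 6 days at 37 °C in 5% CO2. The virus titer was set to kill all cells by day 6. Cytopathic effect was read by XTT staining, and IC50 was taken as the mean of duplicates.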

[4] = Maximum plasma concentration (Cmax) was determined in rats after intraduodenal administration of the drug; type: ADME, organism-based; design: route intraduodenal; settings: rat; summary of the method: as §1
[5] = Toxic concentration was determined for CEM-SS cells; type: toxicity, cell-based; settings: human, read-out: TC50 (the source's name)
Summary of the method: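 CEM-SS cells (2.5 × 10^4 cells/mL) were exposed to compound in RPMI-1640 with 10% FCS and gentamicin for 6 days at 37 °C in 5% CO2. Viability was read by XTT staining, and TC50 was taken as the mean of duplicates.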

[6] = target: Human immunodeficiency virus type 1 protease (Human immunodeficiency virus 1, UniProt Q72874); assay: Inhibition of recombinant HIV-1 protease (NY-5)
[7] = Plasma half life was determined in rats after intravenous administration of the drug.; type: ADME, organism-based; settings: rat; summary of the method: as §1
[8] = target: Human immunodeficiency virus type 1 protease (Human immunodeficiency virus 1) (UniProt Q72874); assay: Inhibition of recombinant HIV-1 protease (NY-5) using 50 nM
Summary of the method: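 Recombinant HIV-1 protease (NY5 sequence) was expressed in E. coli and purified. It was preincubated with inhibitor in DMSO for 5 min at 37 °C in MES–NaOH pH 6.0 with DTT and EDTA. Substrate H-SQNYPIV-OH was then added for 60 min at 37 °C, and the reaction was stopped with TFA. The PIV product was measured by reverse-phase HPLC at 215 nm against a synthetic standard.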

[9] = Maximum plasma concentration (Cmax) was determined in fasted dogs after oral administration of 25 mg/kg of the compound.; type: ADME, organism-based, Canis lupus familiaris; design: dose 25 mg/kg, route oral; settings: dog
Summary of the method: (§2)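 Male beagles (7–10 kg) were assigned six per group. Each received 25 mg/kg from a 12.5 mg/mL solution in 50% PEG-in-water, either as an iv bolus via the cephalic vein or by oral gavage, fed or fasted overnight. Plasma was measured by HPLC. Analysis was noncompartmental: trapezoidal AUC, terminal-slope t1/2, CL = dose/AUC, Vdss from AUMC/AUC, and F from oral vs iv AUC. Values are mean ± SEM.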

[10] = Plasma clearance rate (CL) was determined in dogs after intravenous administration of 25 mg/kg of the compound.; type: ADME, organism-based, Canis lupus familiaris; design: dose 25 mg/kg, route intravenous; settings: dog; summary of the method: as §2
[11] = Percent bioavailability (F%) was determined in fasted dogs after oral administration of 25 mg/kg of the compound.; type: ADME, organism-based, Canis lupus familiaris; settings: dog, in vivo; summary of the method: as §2
Canis familiaris [12] = assay: Area under curve (AUC) was determined in dogs fed after intravenous administration of 25 mg/kg of the compound; type: ADME, organism-based, Canis lupus familiaris; design: dose 25 mg/kg, route intravenous; settings: dog, in vivo; summary of the method: as §2
[13] = Maximum plasma concentration (Cmax) was determined in dogs fed after oral administration of 25 mg/kg of the compound.; type: ADME, organism-based, Canis lupus familiaris; design: dose 25 mg/kg, route oral; settings: dog; summary of the method: as §2
[14] = Time of maximum plasma concentration (Tmax) was determined in dogs fed after oral administration of 25 mg/kg of the compound.; type: ADME, organism-based, Canis lupus familiaris; design: dose 25 mg/kg, route oral; settings: dog; summary of the method: as §2
Canis familiaris [15] = assay: Area under curve (AUC) was determined in fasted dogs after oral administration of 25 mg/kg of the compound; type: ADME, organism-based, Canis lupus familiaris; design: dose 25 mg/kg, route oral; settings: dog, in vivo; summary of the method: as §2
Canis familiaris [16] = assay: Area under curve (AUC) was determined in dogs fed after oral administration of 25 mg/kg of the compound; type: ADME, organism-based, Canis lupus familiaris; design: dose 25 mg/kg, route oral; settings: dog, in vivo; summary of the method: as §2
[17] = Time of maximum plasma concentration (Tmax) was determined in fasted dogs after oral administration of 25 mg/kg of the compound.; type: ADME, organism-based, Canis lupus familiaris; design: dose 25 mg/kg, route oral; settings: dog; summary of the method: as §2
[18] = Plasma half life was determined in dogs after intravenous administration of 25 mg/kg of the compound.; type: ADME, organism-based, Canis lupus familiaris; design: dose 25 mg/kg, route intravenous; settings: dog; summary of the method: as §2
[19] = Percent bioavailability (F%) was determined in dogs fed after oral administration of 25 mg/kg of the compound; type: ADME, organism-based, Canis lupus familiaris; settings: dog, in vivo; summary of the method: as §2
[20] = Volume of distribution (Vdss) was determined in dogs after intravenous administration of 25 mg/kg of the compound.; type: ADME, organism-based, Canis lupus familiaris; design: dose 25 mg/kg, route intravenous; settings: dog, in vivo, read-out: Vdss; summary of the method: as §2
[21] = target: Human immunodeficiency virus type 1 protease (Human immunodeficiency virus 1) (UniProt Q72874); assay: Inhibition of recombinant HIV-1 protease (NY-5) using 50 nM

SMILES | inhibition [1] [%] | inhibition [8] [%] | IC50 (CEM-SS) [nM] | CC50 [5] [nM] | Ki [6] [nM] | further results
Cc1c(O)cccc1C(=O)N[C@@H](Cc1ccccc1)[C@H](O)C(=O)N1CSC[C@H]1C(=O)NC(C)(C)C | 97 | 36 | > 200 | > 20000 | 24.9 | bioavailability [2]: 33.9%; Tmax [3]: 0.5 h; Cmax [4]: 2910 nM; half-life [7]: 0.983 h
CS[C@H](NC(=O)COc1cccc2cnccc12)C(=O)N[C@@H](Cc1ccccc1)[C@H](O)C(=O)N1CSC(C)(C)[C@H]1C(=O)NC(C)(C)C | – | – | 6 | > 20000 | 0.088 | –
Cc1ccc(OCC(=O)N[C@@H](Cc2ccccc2)[C@H](O)C(=O)N2CSC[C@H]2C(=O)NC(C)(C)C)cc1 | 44 | – | – | – | – | –
Cc1cccc(C)c1OCC(=O)N[C@@H](Cc1ccccc1)[C@H](O)C(=O)N1CSC(C)(C)[C@H]1C(=O)NC(C)(C)C | 97 | 35 | > 200 | > 20000 | 1.4 | –
Cc1cccc(C)c1OCC(=O)N[C@@H](Cc1ccccc1)[C@H](O)C(=O)N1CSC[C@H]1C(=O)NC(C)(C)C | 95 | 56 | > 200 | > 20000 | 21.7 | –
Cc1ccccc1CNC(=O)[C@H]1N(C(=O)[C@@H](O)[C@H](Cc2ccccc2)NC(=O)c2cccc(O)c2C)CSC1(C)C | – | 96 | 7 | > 20000 | 0.33 | Cmax [9]: 5300 nM; clearance [10]: 14.7 mL/min/kg; bioavailability [2]: 41.6%; Tmax [3]: 1 h; bioavailability [11]: 37.1%; AUC (Canis familiaris [12]): 51.6 µM·h; Cmax [13]: 4020 nM; Cmax [4]: 700 nM; Tmax [14]: 1.5 h; AUC (Canis familiaris [15]): 19.1 µM·h; AUC (Canis familiaris [16]): 16.8 µM·h; Tmax [17]: 1 h; half-life [7]: 1.55 h; half-life [18]: 1.57 h; bioavailability [19]: 32.6%; Vd [20]: 1.58 L/kg
CCc1c(O)cccc1C(=O)N[C@@H](Cc1ccccc1)[C@H](O)C(=O)N1CSC(C)(C)[C@H]1C(=O)NC(C)(C)C | 99 | 84 | 92 | > 20000 | 2.24 | bioavailability [2]: 37%; Tmax [3]: 0.5 h; Cmax [4]: 1160 nM; half-life [7]: 1.4 h
Cc1c(O)cccc1C(=O)N[C@@H](Cc1ccccc1)[C@H](O)C(=O)N1CSC(C)(C)[C@H]1C(=O)NC(C)(C)C | 99 | 88 | 19 | > 20000 | 5.14 | bioavailability [2]: 39.4%; Tmax [3]: 0.5 h; Cmax [4]: 2600 nM; half-life [7]: 1.38 h
Cc1ccccc1CNC(=O)[C@@H]1CSCN1C(=O)[C@@H](O)[C@H](Cc1ccccc1)NC(=O)c1cccc(O)c1C | – | – | > 200 | > 20000 | 8.9 | bioavailability [2]: 32.3%; Tmax [3]: 0.5 h; Cmax [4]: 770 nM; half-life [7]: 0.683 h
Cc1c(N)cccc1C(=O)N[C@@H](Cc1ccccc1)[C@H](O)C(=O)N1CSC[C@H]1C(=O)NC(C)(C)C | 81 | – | – | – | – | –
CS[C@H](NC(=O)COc1cccc2cnccc12)C(=O)N[C@@H](Cc1ccccc1)[C@H](O)C(=O)N1CSC[C@H]1C(=O)NC(C)(C)C | – | – | 34 | > 20000 | 0.74 | –
Cc1c(O)cccc1C(=O)N[C@@H](Cc1ccccc1)[C@H](O)C(=O)N1CSC(C)(C)[C@H]1C(=O)NCc1ccccc1Cl | – | 95 | 34 | > 20000 | 0.29 | –
Cc1c(O)cccc1C(=O)N[C@@H](Cc1ccccc1)[C@H](O)C(=O)N1CSC[C@H]1C(=O)NCc1ccccc1 | – | – | – | – | 59 | inhibition [21]: 43%

Continued, in another order:

inhibition [1] [%] | inhibition [8] [%] | SMILES | IC50 (CEM-SS) [nM] | CC50 [5] [nM] | Ki [6] [nM] | further results
75 | – | Cc1ccccc1C(=O)N[C@@H](Cc1ccccc1)[C@H](O)C(=O)N1CSC[C@H]1C(=O)NC(C)(C)C | – | – | – | –
82 | – | Cc1ccccc1OCC(=O)N[C@@H](Cc1ccccc1)[C@H](O)C(=O)N1CSC[C@H]1C(=O)NC(C)(C)C | – | – | – | –
98 | 46 | CCc1c(O)cccc1C(=O)N[C@@H](Cc1ccccc1)[C@H](O)C(=O)N1CSC[C@H]1C(=O)NC(C)(C)C | – | – | 22.2 | bioavailability [2]: 36.2%; Tmax [3]: 0.5 h; Cmax [4]: 1730 nM; half-life [7]: 1.23 h
52 | – | CC(C)(C)NC(=O)[C@@H]1CSCN1C(=O)[C@@H](O)[C@H](Cc1ccccc1)NC(=O)c1ccccc1 | – | – | – | –
– | 88 | Cc1c(O)cccc1C(=O)N[C@@H](Cc1ccccc1)[C@H](O)C(=O)N1CSC(C)(C)[C@H]1C(=O)NCc1ccccc1C(F)(F)F | – | – | – | –
76 | – | CC(C)(C)NC(=O)[C@@H]1CSCN1C(=O)[C@@H](O)[C@H](Cc1ccccc1)NC(=O)c1cccc(O)c1 | – | – | – | –
– | 75 | Cc1cccc(C)c1CNC(=O)[C@@H]1CSCN1C(=O)[C@@H](O)[C@H](Cc1ccccc1)NC(=O)c1cccc(O)c1C | – | – | 4.8 | –
– | 13 | Cc1ccc(CNC(=O)[C@@H]2CSCN2C(=O)[C@@H](O)[C@H](Cc2ccccc2)NC(=O)c2cccc(O)c2C)cc1 | – | – | – | –
– | 97 | CCc1c(O)cccc1C(=O)N[C@@H](Cc1ccccc1)[C@H](O)C(=O)N1CSC(C)(C)[C@H]1C(=O)NCc1ccccc1C | 11 | > 20000 | 0.19 | bioavailability [2]: 10%; Tmax [3]: 0.167 h; Cmax [4]: 230 nM; half-life [7]: 2.1 h
97 | 35 | CCCc1cccc(C)c1OCC(=O)N[C@@H](Cc1ccccc1)[C@H](O)C(=O)N1CSC[C@H]1C(=O)NC(C)(C)C | – | – | – | –
38 | – | Cc1cccc(OCC(=O)N[C@@H](Cc2ccccc2)[C@H](O)C(=O)N2CSC[C@H]2C(=O)NC(C)(C)C)c1 | – | – | – | –
92 | 17 | CCCc1c(O)cccc1C(=O)N[C@@H](Cc1ccccc1)[C@H](O)C(=O)N1CSC[C@H]1C(=O)NC(C)(C)C | – | – | – | –
– | 18 | Cc1cccc(CNC(=O)[C@@H]2CSCN2C(=O)[C@@H](O)[C@H](Cc2ccccc2)NC(=O)c2cccc(O)c2C)c1 | – | – | – | –
62 | – | CCc1cccc(CC)c1OCC(=O)N[C@@H](Cc1ccccc1)[C@H](O)C(=O)N1CSC[C@H]1C(=O)NC(C)(C)C | – | – | – | –
94 | 32 | CCc1cccc(C)c1OCC(=O)N[C@@H](Cc1ccccc1)[C@H](O)C(=O)N1CSC[C@H]1C(=O)NC(C)(C)C | – | – | – | –
48 | – | CC(C)(C)NC(=O)[C@@H]1CSCN1C(=O)[C@@H](O)[C@H](Cc1ccccc1)NC(=O)COc1ccccc1 | – | – | – | –

From ChEMBL document CHEMBL1132212, “Structure-activity relationship of small-sized HIV protease inhibitors containing allophenylnorstatine” (J Med Chem, 1999)
